Bounds are passed on as bounds.

Here are results for 13 compounds from ChEMBL document CHEMBL4765245 (Eur J Med Chem, 2020).

Data set [1] concerns Coxsackievirus B3. In words: Antiviral activity against pleconaril-resistant Coxsackievirus B3 97927 11207M/I1092 mutant infected in human HeLa cell line assessed as inhibition of virus-induced cytopathic effect measured after 48 hrs by crystal violet uptake assay. Type of data set: functional, organism-based. A digest of the protocol: (§1)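 HeLa Ohio monolayers, 2 days old and confluent, in MEM with 2% FCS. Serial half-log compound dilutions from 100 μM were added just before CVB3 infection. Activity was calculated per Pauwels against six cell and six virus controls; mean IC50 from ≥3 experiments.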

Data set [2] has as its system rhinovirus A2. In words: Antiviral activity against Rhinovirus A2 infected in human HeLa cell line assessed as inhibition of virus-induced cytopathic effect measured after 72 hrs by crystal violet uptake assay. Type of data set: functional, organism-based. Put shortly: (§2)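 HeLa Ohio monolayers, 1 day old, in 2% FCS medium. Compound added as serial half-log dilutions from 100 μM immediately before rhinovirus infection. Activity calculated per Pauwels; IC50 is the mean of at least 3 experiments.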

Data set [3] has as its system HeLa. In words: (§3) Cytotoxicity against human HeLa cells assessed as reduction in cell viability incubated for 72 hrs measured by crystal violet based micro plate reader method. The settings on record: hela, 72 h. A digest of the protocol:
(§4)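 Two-day-old confluent HeLa Ohio monolayers exposed to half-log dilutions (100 μM downward) in 2% FCS medium for 72 h at 37 °C, 5% CO2. Cells fixed and stained with crystal violet/formalin, dye eluted with acidified citrate-ethanol, OD read at 550/630 nm. Viability expressed relative to six mock-treated controls; CC50 is the mean of at least 3 tests.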

Data set [4] concerns Coxsackievirus B3. Description: Antiviral activity against Coxsackievirus B3 Nancy infected in human HeLa cell line assessed as inhibition of virus-induced cytopathic effect measured after 48 hrs by crystal violet uptake assay. The class given is functional, organism-based. Put shortly:
as §1

Data set [5] has as its system Coxsackievirus B3. In words: Antiviral activity against wild type Coxsackievirus B3 97927 infected in human HeLa cell line assessed as inhibition of virus-induced cytopathic effect measured after 48 hrs by crystal violet uptake assay. The class given is functional, organism-based. To be noted: read-out: IC50. A digest of the protocol:
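Coxsackievirus B3 infection of 2-day-old HeLa Ohio monolayers in 2% FCS medium. Half-log dilutions from 100 μM added just before infection; guanidine hydrochloride served as positive control. Antiviral activity calculated per Pauwels; IC50 is the mean of at least 3 separate tests.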

The subject of data set [6] is rhinovirus B14. In words: Antiviral activity against Rhinovirus B14 infected in human HeLa cell line assessed as inhibition of virus-induced cytopathic effect measured after 72 hrs by crystal violet uptake assay. Type of data set: functional, organism-based. Put shortly: as §2
Data set [7] deals with rhinovirus B5. Description: Antiviral activity against Rhinovirus B5 infected in human HeLa cell line assessed as inhibition of virus-induced cytopathic effect measured after 72 hrs by crystal violet uptake assay. The class given is functional, organism-based. Put shortly: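 HeLa Ohio monolayers, 1 day old, in 2% FCS medium. Compound added as serial half-log dilutions from 100 μM immediately before rhinovirus infection. CPE read at 72 h by crystal violet staining, elution and OD 550/630 nm, with six cell and six virus controls per plate. Activity calculated per Pauwels; IC50 is the mean of at least 3 experiments.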

The test system of data set [8] is Coxsackievirus B3. Description: Antiviral activity against pleconaril-resistant Coxsackievirus B3 97927 11207T/I1092 mutant infected in human HeLa cell line assessed as inhibition of virus-induced cytopathic effect measured after 48 hrs by crystal violet uptake assay. The class given is functional, organism-based. A digest of the protocol:
as §1

Data set [9] has as its system Coxsackievirus B3. In words: Antiviral activity against pleconaril-resistant Coxsackievirus B3 97927 11207K/I1092 mutant infected in human HeLa cell line assessed as inhibition of virus-induced cytopathic effect measured after 48 hrs by crystal violet uptake assay. The class given is functional, organism-based. A digest of the protocol:
as §1

Data set [10] is described as follows: as §3. To be noted: HeLa cells. A digest of the protocol: as §4
Data set [11] in a line: Mutagenicity in Escherichia coli PQ37 at 10 mg/ml by SOS-chromotest. The class given is toxicity.
Data set [12] can be described thus: Genotoxicity in Escherichia coli PQ37 assessed as zone of inhibition at 10 mg/ml measured on day 3 by SOS-chromo0test relative to control. Type of data set: toxicity. To be noted: 72 h, time 3 day.
Where [13] appears, read: Rhinovirus A, HeLa, 72 h, read-out: IC50.
Setting [14] is: Enterovirus B, Nancy, HeLa, 48 h, read-out: IC50.
Where [15] appears, read: Enterovirus B, 97927, HeLa, 48 h.
The mark [16] stands for this setting: Rhinovirus B, HeLa, 72 h, read-out: IC50.

For the compound `CN(C)C(=O)c1cc(CCCOc2ccc(-c3noc(C(F)(F)F)n3)cc2N)on1`, the IC50 in [1] is 2080 nM; in data set [2] (setting [13]), 18200 nM; in data set [4] (setting [14]) it was 27800 nM; in data set [5] (setting [15]) it was 4470 nM; in data set [6] (setting [16]) it was 330 nM; in [7], “Not Active”. Moreover, the IC50 in data set [8] (read-out: IC50) was determined as 14300 nM; in [9] (read-out: IC50), 51600 nM. In addition, the CC50 in data set [3] was 90800 nM.

Regarding `CN(C)C(=O)c1cc(CCCOc2ccc(-c3noc(C(F)(F)F)n3)cc2F)on1`, the IC50 in data set [1] is 60 nM; in [2] (setting [13]) it was 3770 nM; in data set [4] (setting [14]), 18500 nM; in data set [5] (setting [15]), 25 nM; in [6] (setting [16]), 50 nM; in data set [7] (setting [16]) it was 4040 nM. For the same compound, the IC50 in data set [8] (read-out: IC50) was 1440 nM; in data set [9] it was “Not Active”. Also, in [3], the CC50 is 20200 nM.

For the compound `CCOC(=O)c1cc(CCCOc2ccc(-c3noc(C(F)(F)F)n3)cn2)on1`, the IC50 result is “Not Active” in data set [2]; “Not Active” in data set [4]; 10300 nM in data set [5] (setting [15]); 1990 nM in [6] (setting [16]); “Not Active” in data set [7]. For the same compound, in data set [10], the CC50 at 72 h is more than 100000 nM.

For the compound `Cc1cc(-c2noc(C(F)(F)F)n2)cc(C)c1OCCCc1cc(C(=O)N(C)C)no1`, the IC50 is 30 nM in data set [1]; 120 nM in data set [2] (setting [13]); 20 nM in data set [5] (setting [15]); 120 nM in data set [6] (setting [16]); 1010 nM in data set [8] (read-out: IC50); 6330 nM in data set [9] (read-out: IC50). For the same compound, the CC50 in [3] turned out to be 13200 nM. Besides, in data set [11], the Activity entry is given as “Non-Toxic”. For the same compound, in data set [12], the “inhibition zone (IZ)” value worked out at 0 mm.

`COc1cc(-c2noc(C(F)(F)F)n2)cc([N+](=O)[O-])c1OCCCc1cc(C(=O)N(C)C)no1`: the IC50 was 880 nM in [1]; 320 nM in data set [2] (setting [13]); 14500 nM in [4] (setting [14]); 365 nM in data set [5] (setting [15]); 200 nM in data set [6] (setting [16]); “Not Active” in data set [7]. Besides, the IC50 in data set [8] (read-out: IC50) was 840 nM; in data set [9], “Not Active”. The CC50 in data set [3] is 25600 nM.

For `CN(C)C(=O)c1cc(CCCOc2ccc(-c3noc(C(F)(F)F)n3)cc2)on1`, the IC50 in data set [1] came to 20 nM; in data set [2] (setting [13]), 4610 nM; in data set [4] (setting [14]), 10800 nM; in [5] (setting [15]) it was 458 nM; in [6] (setting [16]), 40 nM; in data set [7] (setting [16]), 1740 nM. The IC50 in [8] (read-out: IC50) is 8110 nM; in [9] (read-out: IC50) it was 27500 nM. Moreover, the CC50 in [3] came to 28000 nM.

`CN(C)C(=O)c1cc(CCCOc2ccc(-c3noc(C(F)(F)F)n3)cc2[N+](=O)[O-])on1`: the IC50 in data set [1] was found to be 1 nM; in data set [2] (setting [13]), 670 nM; in data set [4] (setting [14]) it was 1660 nM; in data set [5] (setting [15]) it was 3 nM; in [6] (setting [16]), 280 nM; in [7] (setting [16]), 7630 nM. The IC50 in data set [8] (read-out: IC50) is 30 nM; in data set [9] (read-out: IC50) it was 6460 nM. Also, the CC50 in data set [3] is 22500 nM. Besides, the Activity result in [11] is on record as “Non-Toxic”. Further, in data set [12], the “inhibition zone (IZ)” value is recorded as 0 mm.

On to `COC(=O)c1cc(CCCOc2c(C)cc(-c3noc(C(F)(F)F)n3)cc2C)on1`, for which the IC50 in [1] was 1530 nM; in data set [2] (setting [13]), 360 nM; in data set [4] (setting [14]), 17900 nM; in [5] (setting [15]), 60 nM; in [6] (setting [16]), 370 nM; in [7], “Not Active”. The IC50 worked out at 12800 nM in [8] (read-out: IC50) and 20400 nM in data set [9] (read-out: IC50). Also, the CC50 in data set [3] worked out at 35400 nM.

With `CNC(=O)c1cc(CCCOc2c(C)cc(-c3noc(C(F)(F)F)n3)cc2C)on1`, the IC50 in data set [1] was 370 nM; in [2] (setting [13]), 200 nM; in data set [5] (setting [15]) it was 60 nM; in data set [6] (setting [16]), 20 nM; in data set [8], “Not Active”; in data set [9], “Not Active”. Moreover, the CC50 in data set [3] is more than 100000 nM. In addition, the Activity result in [11] is given as “Non-Toxic”. Also, the “inhibition zone (IZ)” value in [12] stood at 0 mm.

Take `CNC(=O)c1cc(CCCOc2ccc(-c3noc(C(F)(F)F)n3)cc2C(F)(F)F)on1`: the IC50 in data set [1] was 60 nM; in data set [2] (setting [13]), 960 nM; in data set [4] (setting [14]), 14100 nM; in data set [5] (setting [15]) it was 20 nM; in data set [6] it was “Not Active”; in data set [7], “Not Active”. Also, the IC50 in data set [8] (read-out: IC50) is 1040 nM; in data set [9] it was “Not Active”. In addition, in data set [3], the CC50 is more than 100000 nM.

As for `COc1cc(-c2noc(C(F)(F)F)n2)ccc1OCCCc1cc(C(=O)N(C)C)no1`, the IC50 amounted to 600 nM in data set [1]; 1970 nM in data set [2] (setting [13]); 37800 nM in [4] (setting [14]); 30 nM in [5] (setting [15]); 40 nM in data set [6] (setting [16]); 3280 nM in data set [7] (setting [16]). Moreover, the IC50 was found to be 1660 nM in [8] (read-out: IC50) and 51700 nM in data set [9] (read-out: IC50). For the same compound, the CC50 in data set [3] came to 68000 nM.

As to `CN(C)C(=O)c1cc(CCCOc2ccc(-c3noc(C(F)(F)F)n3)cc2C(F)(F)F)on1`, the IC50 in data set [1] is 160 nM; in data set [2] (setting [13]) it was 320 nM; in data set [4] (setting [14]), 2240 nM; in data set [5] it was 160 nM; in [6] (setting [16]), 6760 nM; in [7] it was “Not Active”. The results for the IC50 in [8] (read-out: IC50) and in data set [9] (read-out: IC50) were 540 nM and 7180 nM, respectively. Also, the CC50 in data set [3] was determined as 19200 nM. Further, the Activity entry in data set [11] is on record as “Non-Toxic”. The “inhibition zone (IZ)” value in [12] is listed as 0 mm.

For `CCOC(=O)c1cc(CCCOc2ccc(-c3noc(C(F)(F)F)n3)cc2C)on1`, the IC50 in [1] was 610 nM; in data set [2] it was “Not Active”; in data set [4] (setting [14]), 19000 nM; in data set [5] (setting [15]), 62 nM; in data set [6] (setting [16]), 520 nM; in data set [7], “Not Active”. For the same compound, the IC50 is 1230 nM in data set [8] (read-out: IC50) and “Not Active” in data set [9]. Moreover, the CC50 in [3] was 35100 nM.
